2 molecules from ChEMBL document CHEMBL3808379, “Isouronium and N-hydroxyguanidinium derivatives as Cell growth inhibitors: A comparative study” (Eur J Med Chem, 2016) can be followed below.

Activity calls are given as the source filed them. No cut-off for these calls is given here.

By ΔTm is commonly meant the change in melting temperature against a reference sample. As usually defined, the pKa is the negative logarithm of the acid dissociation constant. A lower pKa goes with a stronger acid or weaker base. For orientation: IC50 means the concentration at which inhibition is half-maximal.

Series [1] is described as follows: Binding affinity to salmon sperm DNA assessed as increase in thermal melting temperature by spectrophotometric analysis. Particulars: Salmonidae.
Series [2] in a line: Dissociation constant, pKa of the compound in 10 mM sodium phosphate buffer at pH 2 by UV spectroscopic analysis. Type of series: physicochemical.
Series [3] can be described thus: Cytotoxicity against human HL60 cells assessed as cell viability reduction incubated for 72 hrs by alamar blue assay. Type of series: functional, cell-based. The settings on record: HL-60, 72 h. The procedure, abridged: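 HL-60 cells in log phase, 40,000 per well, were treated in triplicate with compound at 10–100 µM (final, 1:100 from ddH2O stocks) or 1% ddH2O vehicle for 72 h at 37 °C. AlamarBlue was then added for 4.5 h in the dark and fluorescence read at ex 544/em 590 nm. Viability is blank-subtracted and expressed as % of vehicle. IC50 comes from a sigmoidal fit; ≥3 independent experiments.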
For orientation: The colour change of resazurin is a common sign of viable cells or microbes.

Series [4] relates to HL-60. Nature of the series: Induction of mitochondrial membrane depolarization in human HL60 cells at 50 to 100 uM after 48 hrs by JC1 staining-based flow cytometric analysis relative to vehicle control. Type of series: functional, cell-based. The procedure, abridged: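 HL-60 cells at 200,000 cells/mL exposed 48 h to 0, 50 or 100 μM. Washed in PBS and stained with JC-1 (5 μM) 30 min at 37 °C. Resuspended in ice-cold PBS and read by flow cytometry: excitation 488 nm, emission 535 (green) and 595 nm (red). Rising green:red ratio scored as ΔΨm loss; % cells with loss reported. Mean ± SEM, ≥3 experiments.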
A general note: A flow cytometer gives signals particle by particle.

In series [5] the test system is HL-60. Briefly: Induction of apoptosis in human HL60 cells assessed as caspase 3/7 activation at 50 to 100 uM after 48 hrs by caspase-glo luminescence assay relative to vehicle control. Type of series: functional, cell-based. The method in brief:
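HL-60 cells seeded at 20,000 cells/100 μl and treated 48 h with 0, 50 or 100 μM. Viability first measured by AlamarBlue. Cells then lysed with an equal volume of Caspase-Glo 3/7 reagent, shaken 1 h at room temperature in darkness, and luminescence read. Luminescence normalised to viability. Mean ± SEM, ≥3 experiments; P<0.05 taken as significant.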

Series [6] can be described thus: Cytotoxicity against human MCF10A cells assessed as cell viability reduction at 50 to 100 uM incubated for 72 hrs by alamar blue-based fluorimetric assay. The settings on record: mcf-10a. The method in brief:
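MCF-10A cells, 2000 per well, were allowed to attach for 24 h, then treated with 50 or 100 µM or with 1% ddH2O vehicle for 72 h. AlamarBlue (10% v/v) was added for 4.5 h at 37 °C in the dark and fluorescence read at ex 544/em 590 nm. Viability is expressed as % of vehicle after blank subtraction; mean ± S.E.M., ≥3 experiments.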

Series [7] is described as follows: Cytotoxicity against mouse NIH/3T3 cells assessed as cell viability reduction at 50 to 100 uM incubated for 72 hrs by alamar blue-based fluorimetric assay. Particulars: nih3t3, 72 h. The procedure, abridged:
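NIH/3T3 cells seeded at 10,000 cells/mL and left 24 h at 37 °C before treatment. Compound at 50 or 100 μM final for 72 h, vehicle 1% (v/v) ddH2O. AlamarBlue 10% (v/v) then added for 4.5 h in darkness at 37 °C. Fluorescence read at ex 544/em 590 nm, blank subtracted, expressed as % of vehicle control. Mean ± S.E.M., at least 3 experiments.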

The test system of series [8] is HL-60. Briefly: Induction of apoptosis in human HL60 cells at 100 uM after 72 hrs by propidium iodide staining-based flow cytometric analysis. Type of series: functional. The method in brief:
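HL-60 cells seeded at 200,000 cells/mL and treated 72 h, vehicle 1% (v/v) ddH2O. Harvested by centrifugation, fixed overnight in ice-cold 70% EtOH/PBS at −20 °C, then PI-stained 30 min at 37 °C. Flow cytometry of 10,000 gated events. Apoptosis taken from pre-G1 (<2N DNA) peak. Mean ± S.E.M., ≥3 experiments.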

Series [9] in a line: Cytotoxicity in human MCF10A cells assessed as induction of apoptosis at 50 to 100 uM after 72 hrs by propidium iodide staining-based flow cytometric analysis. Type of series: cell-based. Particulars: mcf-10a. The procedure, abridged: (§1)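 Cells seeded at 6000 cells per cm² and left 24 h, then given compound at 50 or 100 μM or vehicle (1% ddH2O) for 72 h. Trypsinised, fixed overnight at −20 °C in ice-cold 70% EtOH/PBS, then PI-stained 30 min at 37 °C. 10,000 gated events per sample. Sub-diploid (<2N, M1) cells scored as apoptotic. Mean ± S.E.M., ≥3 experiments.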

Series [10] can be described thus: Cytotoxicity in mouse NIH/3T3 cells assessed as induction of apoptosis at 50 to 100 uM after 72 hrs by propidium iodide staining-based flow cytometric analysis. Type of series: cell-based. Particulars: nih3t3, 72 h. The procedure, abridged:
as §1

Series [11] is described as follows: Cytotoxicity against human Kelly cells assessed as cell viability reduction incubated for 72 hrs by alamar blue assay. Type of series: functional, cell-based. The procedure, abridged:
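Kelly cells, 6000 per well, were allowed to attach for 24 h, then treated in triplicate at 0.1–100 µM final or with ddH2O vehicle for 72 h at 37 °C. AlamarBlue was added for 4.5 h in the dark and fluorescence read at ex 544/em 590 nm. Blank-subtracted % of vehicle; IC50 from a sigmoidal dose-response fit; ≥3 independent experiments.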

The nature of series [12]: Cell cycle arrest in human HL60 cells assessed as accumulation at pre-G1 phase at 50 uM after 24 hrs by propidium iodide staining-based flow cytometric analysis (reference value: 0.81 +/- 0.11%). Type of series: functional. The settings on record: HL-60.
Series [13] is described as follows: Cell cycle arrest in human HL60 cells assessed as accumulation at pre-G1 phase at 50 uM after 48 hrs by propidium iodide staining-based flow cytometric analysis (reference value: 1.41 +/- 0.32%). Type of series: functional. The settings on record: HL-60.
Series [14] in a line: Cell cycle arrest in human HL60 cells assessed as accumulation at pre-G1 phase at 50 uM after 72 hrs by propidium iodide staining-based flow cytometric analysis (reference value: 2.21 +/- 0.57%). Type of series: functional. Particulars: HL-60.
Series [15] in a line: Cell cycle arrest in human HL60 cells assessed as accumulation at G0/G1 phase at 50 uM after 24 hrs by propidium iodide staining-based flow cytometric analysis (reference value: 56.05 +/- 1.4%). Type of series: functional. Particulars: HL-60.
The nature of series [16]: Cell cycle arrest in human HL60 cells assessed as accumulation at G0/G1 phase at 50 uM after 48 hrs by propidium iodide staining-based flow cytometric analysis (reference value: 58.77 +/- 2.33%). Type of series: functional. Particulars: HL-60.
Series [17] in a line: Cell cycle arrest in human HL60 cells assessed as accumulation at G0/G1 phase at 50 uM after 72 hrs by propidium iodide staining-based flow cytometric analysis (reference value: 59.5 +/- 1.5%). Type of series: functional. The settings on record: HL-60.
Series [18] in a line: Cell cycle arrest in human HL60 cells assessed as accumulation at S phase at 50 uM after 24 hrs by propidium iodide staining-based flow cytometric analysis (reference value: 24.46 +/- 1.15%). Type of series: functional. The settings on record: HL-60.
The nature of series [19]: Cell cycle arrest in human HL60 cells assessed as accumulation at S phase at 50 uM after 48 hrs by propidium iodide staining-based flow cytometric analysis (reference value: 24.29 +/- 1.37%). Type of series: functional. Particulars: HL-60.
Series [20] can be described thus: Cell cycle arrest in human HL60 cells assessed as accumulation at S phase at 50 uM after 72 hrs by propidium iodide staining-based flow cytometric analysis (reference value: 23.58 +/- 1.38%). Type of series: functional. Particulars: HL-60.
Series [21] is described as follows: Cell cycle arrest in human HL60 cells assessed as accumulation at G2/M phase at 50 uM after 24 hrs by propidium iodide staining-based flow cytometric analysis (reference value: 16.73 +/- 0.59%). Type of series: functional. Particulars: HL-60.
Series [22] is described as follows: Cell cycle arrest in human HL60 cells assessed as accumulation at G2/M phase at 50 uM after 48 hrs by propidium iodide staining-based flow cytometric analysis (reference value: 11.35 +/- 1.05%). Type of series: functional. Particulars: HL-60.
Series [23] can be described thus: Cell cycle arrest in human HL60 cells assessed as accumulation at G2/M phase at 50 uM after 72 hrs by propidium iodide staining-based flow cytometric analysis (reference value: 10.53 +/- 0.81%). Type of series: functional. Particulars: HL-60.
Series [24] in a line: Cell cycle arrest in human HL60 cells assessed as accumulation at polyploid Gn phase at 50 uM after 24 hrs by propidium iodide staining-based flow cytometric analysis (reference value: 2.96 +/- 0.79%). Particulars: HL-60. Type of series: functional.
The nature of series [25]: Cell cycle arrest in human HL60 cells assessed as accumulation at polyploid Gn phase at 50 uM after 48 hrs by propidium iodide staining-based flow cytometric analysis (reference value: 3.02 +/- 0.56%). Type of series: functional. The settings on record: HL-60.
Series [26] can be described thus: Cell cycle arrest in human HL60 cells assessed as accumulation at polyploid Gn phase at 50 uM after 72 hrs by propidium iodide staining-based flow cytometric analysis (reference value: 3.43 +/- 0.48%). Type of series: functional. The settings on record: HL-60.

Turning to `N=C(N)Oc1ccc(Oc2ccc(OC(=N)N)cc2)cc1`, the thermal shift (ΔTm) in series [1] is 5 °C. For the same molecule, the pKa in series [2] worked out at 10.4. Besides, the half-maximal inhibitory concentration (IC50) in [3] is more than 100 µM.

Take `N=C(N)Oc1ccc(Sc2ccc(O)cc2)cc1`: the outcome in the series on HL-60 [4] and with HL-60 [5] was Active. In addition, the Activity result in [6] is “Non-toxic”; in [7], “Toxic”; in the series on HL-60 [8], 63.6%; in [9], “Non-toxic”; in [10] it was “Non-toxic”; in series [12], 9%. For the same molecule, the Activity in series [13] was determined as 55.5%; in series [14], 39.9%; in series [15], 11.2%; in series [16], 12.7%; in series [17], 18.2%; in series [18], 14.9%. Moreover, the Activity in series [19] stood at 10.4%; in [20] it was 16.2%; in [21], 52.4%; in series [22] it was 5.98%; in series [23] it was 8.67%; in series [24], 11.6%. In addition, the Activity in series [25] came to 15.3%; in series [26] it was 15.8%. Also, the shift in melting temperature (ΔTm) in [1] is 2 °C. Moreover, the IC50 turned out to be 52.9 µM in [3] and 33.9 µM in series [11].
